Assay type in all cases: functional
What all share (conditions): for TGI: read-out: pTGI (converted)

One test relates to Melanoma cell. Briefly: Inhibition of human melanoma cells. The method, boiled down: (§1)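 NCI 60-cell-line panel, with results grouped by tissue subpanel. Compounds dissolved in DMSO and tested at five 10-fold dilutions, top concentration 10^-4 M. Values given as -log molar concentration for 50% growth inhibition (pGI50), total growth inhibition (pTGI) and 50% cell kill (pLC50), with subpanel means calculated.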

The next test relates to Leukemia cell. Briefly: Inhibition of human leukemia cells. The gist of the method: as §1
For test [1], the system named is Cancer cell lines. Briefly: Inhibition of human ovarian cancer cells. The gist of the method:
as §1

The subject of test [2] is Cancer cell lines. Briefly: Inhibition of human CNS cancer cells. The gist of the method:
as §1

For test [3], the system named is Cancer cell lines. Briefly: Inhibition of human prostate cancer cells. The gist of the method:
as §1

Test [4] has as its system Cancer cell lines. Briefly: Inhibition of human breast cancer cells. The method, boiled down: as §1
In test [5] the test system is Cancer cell lines. Briefly: Inhibition of human colon cancer cells. The method, boiled down:
as §1

The subject of test [6] is Cancer cell lines. Briefly: Inhibition of human non-small cell lung cancer cells. The method, boiled down: as §1
The test system of test [7] is Cancer cell lines. Briefly: Inhibition of human renal cancer cells. The method, boiled down: as §1

One may read the GI50 as the concentration at which growth is held to half of that of the control. Take `N=C(N)N/N=C/c1c(-c2ccc(Cl)c([N+](=O)[O-])c2)nc2ccccn12`: the GI50 in the test on Melanoma cell is 2.04 µM; in the test with Leukemia cell it was 1.7 µM; in the test with Cancer cell lines [1] it was 1.86 µM; in the test on Cancer cell lines [2], 1.2 µM; with Cancer cell lines [3] it was 1.51 µM; with Cancer cell lines [4], 2.29 µM. The GI50 with Cancer cell lines [5] was 1.86 µM; in the test with Cancer cell lines [6], 1.7 µM; in the test on Cancer cell lines [7] it was 2.19 µM. Further, the TGI in the test with Melanoma cell was 3.63 µM; with Leukemia cell, 3.8 µM; with Cancer cell lines [1], 3.63 µM; with Cancer cell lines [2] it was 3.02 µM; with Cancer cell lines [3] it was 3.09 µM; with Cancer cell lines [4], 5.37 µM. Besides, the TGI was 7.94 µM in the test on Cancer cell lines [5], 3.8 µM in the test with Cancer cell lines [6] and 4.9 µM with Cancer cell lines [7].

`COc1cc([N+](=O)[O-])c(OC)cc1-c1nc2sc(Cl)cn2c1/C=N\NC(=N)N/N=C\c1c(-c2cc(OC)c([N+](=O)[O-])cc2OC)nc2sc(Cl)cn12`: the GI50 is 1.91 µM with Melanoma cell; 2.34 µM with Leukemia cell; 1.82 µM in the test with Cancer cell lines [1]; 1.62 µM in the test on Cancer cell lines [2]; 1.95 µM with Cancer cell lines [3]; 3.31 µM in the test on Cancer cell lines [4]. Further, the GI50 in the test on Cancer cell lines [5] is 2.24 µM; with Cancer cell lines [6], 2.04 µM; in the test on Cancer cell lines [7], 2.19 µM. Further, the TGI in the test with Melanoma cell is 5.13 µM; in the test with Cancer cell lines [1], 3.8 µM; in the test on Cancer cell lines [2], 2.57 µM; in the test with Cancer cell lines [3] it was 3.8 µM; in the test with Cancer cell lines [4], 6.76 µM; in the test with Cancer cell lines [5] it was 7.08 µM. Besides, the TGI was 3.98 µM in the test with Cancer cell lines [6] and 4.9 µM in the test with Cancer cell lines [7].

With `Cc1cc(-c2nc3sccn3c2/C=N/NC(=N)N)c(C)s1`, the GI50 was 16.2 µM in the test with Melanoma cell; 15.5 µM in the test with Leukemia cell; 17.4 µM with Cancer cell lines [1]; 15.5 µM in the test with Cancer cell lines [2]; 13.8 µM with Cancer cell lines [3]; 16.2 µM with Cancer cell lines [4]. Further, the values for the GI50 with Cancer cell lines [5], with Cancer cell lines [6] and with Cancer cell lines [7] were 15.5 µM, 16.6 µM and 17.8 µM, respectively. Moreover, the TGI was 30.9 µM in the test on Melanoma cell; 33.9 µM with Cancer cell lines [1]; 30.2 µM in the test with Cancer cell lines [2]; 26.9 µM in the test on Cancer cell lines [3]; 30.2 µM in the test on Cancer cell lines [4]; 32.4 µM in the test with Cancer cell lines [5]. The TGI with Cancer cell lines [6] is 33.1 µM; in the test with Cancer cell lines [7], 32.4 µM.

Consider `CCOC(=O)c1nc2sc(Cl)cn2c1/C=N\NC(=N)N`, for which the GI50 in the test with Melanoma cell is 19.5 µM; with Leukemia cell, 14.1 µM; with Cancer cell lines [1] it was 20.9 µM; in the test with Cancer cell lines [2], 19.5 µM; in the test on Cancer cell lines [3] it was 17 µM; in the test with Cancer cell lines [4] it was 22.9 µM. The concentration for 50% growth inhibition (GI50) in the test on Cancer cell lines [5] was 20.9 µM; in the test on Cancer cell lines [6] it was 18.2 µM; in the test with Cancer cell lines [7] it was 21.4 µM. Moreover, the TGI in the test with Melanoma cell was 45.7 µM; with Leukemia cell, 38.9 µM; in the test on Cancer cell lines [3], 38.9 µM; with Cancer cell lines [5] it was 47.9 µM; with Cancer cell lines [6], 41.7 µM.

For the origin of these results see ChEMBL document CHEMBL1142319, “New antitumor imidazo[2,1-b]thiazole guanylhydrazones and analogues” (2008).
